Assay outcomes as filed in PubChem.
Most compounds without a hit are left out; they make up all but 1.6% or so of the library.
PLC-gamma1 inh – blocks human PLC-gamma1 enzyme activity. actives 0.84% (n = 370,000). purified PLC-gamma1, fluorogenic substrate, fluorescence. P19174. inhibition, % at 12.2 µM. AID 720700; in the data active = inhibition above about 9.5%
procasp3 activ – activators of human procaspase-3; recombinant procaspase-3 D3A, Ac-DEVD-pNA absorbance 405 nm; P42574; actives 0.11% (n = 330,000); AID 463141; activation, % at 8.5 µM;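 active = activation above the mean of all tested compounds plus 3 SD, cut at about 21% in these data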;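 note: 0% = DMSO alone and 100% = DMSO wells spiked with extra 5 µM PC-3 D3A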
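Assay system – Procaspase-3 D3A mutant · Benchmarks – DMSO low control, extra-enzyme high control · Technique – 405 nm absorbance of p-nitroaniline, reads at 0 and 120 min · Doses – 8.5 µM nominal · Measure – % activation between DMSO and enzyme-spiked controls · Also added – Ac-DEVD-pNA chromogenic peptide substrate · Schedule – 1 h compound preincubation, 2 h substrate hydrolysis at 25 °C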
sPLA2-III inh – Blocks human group III sPLA2 activity; AID 743126; actives 0.56% (n = 370,000); inhibition, % at 12.2 µM; QFRET BODIPY PC-A2 liposome hydrolysis, fluorescence; Q9NZ20;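 active = inhibition above mean plus 3 SD of compounds lying within the high and low control bounds, cut at about 19% in these data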;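 note: 0% = median of test compound wells and 100% = no enzyme DMSO wells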
proCasp7 act – counter-screen for procaspase-3 activators: activators of human procaspase-7; recombinant procaspase-7, Ac-DEVD-pNA absorbance 405 nm; D23A/D198A/D206A triple mutant, cannot self-cleave; scale: DMSO 0, 5 µM enzyme 100; activation, % at 8.5 µM; P55210; actives 0.093% (n = 330,000); AID 463210;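 active = percent activation above the screen-wide mean plus 3 SD, cut at about 25% in these data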
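Assay system: Uncleavable procaspase-7 mutant enzyme; Input: 2 µM procaspase-7 mutant as dispensed; Also added: DEVD-pNA substrate; Medium: Zinc-free HEPES pH 7.4 with 300 mM NaCl, 0.01% Triton X-100; Timing: 1 h compound preincubation, 2 h substrate cleavage, 25 °C; Measured by: Epi-absorbance of released pNA at 405 nm, two timepoints.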
PLCb3 inh – inhibitors of human phospholipase C beta3; Q01970; Purified PLC-beta3, fluorogenic substrate, fluorescence; inhibition, % at 12.2 µM; actives 0.18% (n = 370,000); AID 720704; in the data active = inhibition above about 11%;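 note: 0% = median of compound wells on plate and 100% = full blocker control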
hGIII sPLA2 conf – human GIII-sPLA2 inhibition, confirmation | recombinant hGIII-sPLA2, BODIPY PC-A2 QFRET fluorescence | actives 34% (n = 2,000) | shares compounds with sPLA2-III inh | inhibition, % at 12.2 µM | AID 743280;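 active = mean inhibition across triplicates above the hit cutoff set in the earlier primary screen, cut at about 19% in these data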;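 note: 0% = enzyme with DMSO and 100% = DMSO wells lacking enzyme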
BODIPY interf – 535nm fluorescence interference, HGIII-sPLA2 counter-screen. shares compounds with sPLA2-III inh. BODIPY FL product fluorescence interference, QFRET. inhibition, % at 12.2 µM. actives 8.5% (n = 2,000). AID 743282;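 active = average inhibition above the solvent-only control mean plus 3 SD, cut at about 6% in these data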;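 note: 0% = DMSO with substrate plus product and 100% = DMSO with substrate alone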
BODIPY interf DR – counter-screen for HGIII-sPLA2 inhibitors: 535nm fluorescence interference, dose response | shares compounds with sPLA2-III inh | BODIPY FL product fluorescence interference, cell-free | IC50, µM | 240 tested, under 10 active | AID 743455;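 active = IC50 at or below 10 µM; inactive = IC50 above 10 µM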
Active calls of the source: *; . = no result shown.

SMILES	PLC-gamma1 inh	procasp3 activ	sPLA2-III inh	proCasp7 act	PLCb3 inh	hGIII sPLA2 conf	BODIPY interf	others
O=C(/C=C/c1ccccc1)N1CCC[C@H]1CO	0.0	6.1	2.8	0.9	2.5	.	.
O=C(Nc1ccc2ccccc2c1)NC1CCCCN(Cc2ccc(Cl)cc2)C1=O (stereo unspecified)	2.6	.	1.5	.	2.6	.	.
O=[N+]([O-])c1ccc(Cl)c(/C=N/NC(=S)Nc2ccccc2)c1	2.7	3.4	-2.6	0.6	1.3	.	.
Cn1nccc1C(=O)N1CCc2ccccc21	9.0	0.3	86.9*	-5.3	5.9	-0.6	-0.8
COc1cccc(OCC(=O)NNC(=O)c2ccc3ccccc3c2O)c1	-70.2	.	36.3*	.	-109.7	33.4*	3.4	BODIPY interf DR=>122
N#CC1C(=O)NC(=O)C(C#N)C12CCCC2 (stereo unspecified)	0.1	.	5.7	.	0.9	.	.
Cc1onc(-c2ccccc2)c1C(=O)NNC(=O)c1ccccc1Br	-2.7	5.4	6.1	-0.8	2.8	.	.
CC(=O)Nc1sc(N/N=C\c2cccc(Cl)c2)nc1-c1cccs1	-6.5	-6.9	25.0*	-18.1	-17.1	35.4*	13.6*
O=C(CSC(=S)N1CCCCC1)Nc1ncc2c(n1)CCCC2=O	5.8	11.4	21.5*	2.0	1.8	1.6	-6.6
N#Cc1cc(NC2CCCC2)c([N+](=O)[O-])cc1C#N	6.2	-0.8	24.9*	0.5	-7.1	7.9	-0.8
COc1cccc(OC)c1C(=O)NCCc1ccccc1	3.8	-4.0	21.4*	6.6	-5.9	-6.8	-7.2
COCCn1c(C)cc(C(=O)COC(=O)c2cncc(Br)c2)c1C	-1.9	5.6	21.3*	6.3	-1.5	5.9	-7.8
CC(Nc1ccc2c(c1)OCCO2)C(=O)N1CCc2ccccc21 (stereo unspecified)	-0.5	-0.7	-0.7	0.2	3.1	.	.
C(=N\Nc1nc2ccccc2[nH]1)/c1ccccc1	-9.9	6.1	-1.3	3.3	-22.0	.	.
O=C(/C=C/c1ccc(F)cc1)NC(=S)Nc1ccccc1	-9.3	.	-5.4	.	-4.2	.	.
COc1ccc(/C=C/C(=O)NC(=S)NNC(=O)c2cccs2)cc1	-18.1	-12.6	7.9	-24.1	-19.0	.	.
COc1ccc(/C=C2\C(=O)NC(=S)N2C(=O)c2ccc(C)cc2)cc1	-8.3	-16.9	-5.7	-20.8	-11.1	.	.
Cc1ccc(CC(=S)N2CCOCC2)cc1	4.0	-7.5	6.1	-11.5	3.4	.	.
Cc1ccc(N2CCOCC2)c2c1C(=O)c1ccccc1C2=O	-1.5	-4.0	25.5*	3.1	2.6	29.2*	-1.1	BODIPY interf DR=>122
O=C(CN1CSCC1=O)N1CCN(S(=O)(=O)c2cccc(F)c2)CC1	0.7	6.2	-0.9	-4.4	0.7	.	.
COc1ccc(S[C@]2(C(=O)N3CCCC3)CC(=O)N(C(=O)/C=C/c3ccccc3)[C@@H]2c2ccc(OC)cc2)cc1	-1.6	.	-4.2	.	1.9	.	.
CCn1c(SCC(=O)c2ccc(-c3ccccc3)cc2)nnc1-c1ccccc1OC	0.6	.	-57.9	.	-4.6	.	.
CC(=O)c1ccc(Nc2nc(C(N)Cc3ccc(C(F)(F)F)cc3)cs2)cc1 (stereo unspecified)	-133.2	.	10.5	.	-168.6	.	.
O=C1C2C3C=CC(C3)C2C(=O)N1c1nccs1 (stereo unspecified)	5.9	2.8	10.0	10.7	3.1	.	.
O=C(CSc1nnc(C2CC2)n1C1CC1)c1ccccc1F	1.2	6.2	-9.9	-0.4	-0.2	.	.
SMILES	PLC-gamma1 inh	procasp3 activ	sPLA2-III inh	proCasp7 act	PLCb3 inh	hGIII sPLA2 conf	BODIPY interf	others
C=CCOc1ccccc1CN1CCCC(CCC(=O)N(C)CCc2ccccn2)C1 (stereo unspecified)	1.0	-2.5	4.2	5.7	1.9	.	.
S=c1[nH]cc(-c2ccc(Cl)cc2)n1Cc1ccccc1	5.0	-9.5	24.3*	-21.8	-2.6	8.8	1.8
CN1/C(=C\C(=O)Nc2ccc(F)cc2)C(C)(C)c2ccccc21	-2.3	-6.8	30.6*	-14.3	-0.3	28.0*	3.1	BODIPY interf DR=>122
N#CC12C(=O)NC(=O)C1(C#N)C21CCCC1 (stereo unspecified)	-0.2	.	21.8*	.	-4.5	-2.6	-6.0
CC(C)(C)NC(=S)NNC(=O)c1ccncc1	-4.2	1.5	23.1*	-5.7	-4.5	6.9	-4.7
O=C(Nc1ccccc1-c1ccccc1)C1CCCC1	5.9	5.3	19.8*	4.2	0.5	-2.0	-7.9
CC(=O)Nc1ccc(NC(=S)NC(=O)c2ccc(-c3ccccc3)cc2)cc1	2.1	3.8	3.7	3.1	-8.3	.	.
CC(C)(C)c1cc(C(=O)N/N=C/c2ccccc2O)n(-c2ccccc2)n1	-9.3	-54.7	27.6*	-71.7	-7.3	-4.0	-18.7
Cc1cccc2sc(NNC(=O)c3ccc(S(=O)(=O)N4CCc5ccccc5C4)cc3)nc12	-78.5	4.8	40.8*	-24.2	-84.3	42.5*	7.8*
CN(C)c1ccc(/C=N/NC(=O)c2ccn(C)n2)cc1	-137.4	6.3	20.1*	5.1	-137.1	6.5	-3.5
Cc1cc([N+](=O)[O-])ccc1NC(=O)CSc1nnc(C)n1C	1.4	1.9	5.5	-1.1	-6.2	.	.
CC12CCC(C(N)C1=O)C2(C)C (stereo unspecified)	1.8	.	-3.6	.	-1.4	.	.
CC1CCCCC1NC(=O)CSC1=Nc2ccccc2C2CC=NN12 (stereo unspecified)	4.2	9.7	19.8*	-1.3	-13.7	-2.8	-17.6
CCCCNC(=S)N/N=C/c1cccc(OCC)c1O	-185.0	-3.9	24.3*	-7.8	-268.2	28.1*	-5.2	BODIPY interf DR=>122
O=C1[C@@H](C2CC2)[C@@H]2c3ccccc3C=NN2[C@@H]2c3ccccc3C=NN12	4.0	.	8.4	.	-5.8	.	.
COc1ccc(C(=O)NNC(=S)NC(=O)c2cccs2)cc1	-1.1	-5.7	21.0*	-9.3	-3.3	40.0*	1.6	BODIPY interf DR=>122
